Values after ≈ are worked out from the molar mass of the structure shown.
Tests used:
Talaromyces funiculosus [1] = test: Antifungal activity against Penicillium funiculosum ATCC 36839 treated for 72 hrs followed by sub-cultivated for 5 days by serial dilution method; format: functional
Outline: (§1)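 MFC obtained after the 72 h, 28 °C malt-broth microdilution (spore inoculum about 1.0 × 10^5 per well, compounds from 1 mg/ml DMSO). 2 µl was serially subcultured into 100 µl broth per well and incubated a further 5 days at 28 °C. MFC is the lowest concentration with no visible growth, taken as 99.5% killing of the original inoculum.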

Fulvia fulva [2] = test: Antifungal activity against Fulvia fulva after 72 hrs by serial dilution method; format: functional
Outline: (§2)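 Modified microdilution MIC. Spores were washed from malt agar cultures with sterile 0.85% saline containing 0.1% Tween 80 and adjusted to about 1.0 × 10^5 per 100 µl well in malt broth. Compounds were dissolved in DMSO (1 mg/ml). Plates incubated 72 h at 28 °C. MIC is the lowest concentration with no visible growth under a binocular microscope. Bifonazole and ketoconazole were the references.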

Aspergillus versicolor [3] = test: Antifungal activity against Aspergillus versicolor ATCC 11730 treated for 72 hrs followed by sub-cultivated for 5 days by serial dilution method; format: functional; outline: as §1
Trichoderma viride [4] = test: Antifungal activity against Trichoderma viride IAM 5061 treated for 72 hrs followed by sub-cultivated for 5 days by serial dilution method; format: functional; outline: as §1
Aspergillus flavus [5] = test: Antifungal activity against Aspergillus flavus ATCC 9643 after 72 hrs by serial dilution method; format: functional; conditions: ATCC 9643, 72 h; outline: as §2
Aspergillus versicolor [6] = test: Antifungal activity against Aspergillus versicolor ATCC 11730 after 72 hrs by serial dilution method; format: functional; conditions: ATCC 11730, 72 h; outline: as §2
Penicillium ochrochloron [7] = test: Antifungal activity against Penicillium ochrochloron ATCC 9112 after 72 hrs by serial dilution method; format: functional; conditions: ATCC 9112, 72 h; outline: as §2
Aspergillus fumigatus [8] = test: Antifungal activity against Aspergillus fumigatus human isolate after 72 hrs by serial dilution method; format: functional; outline: as §2
Aspergillus flavus [9] = test: Antifungal activity against Aspergillus flavus ATCC 9643 treated for 72 hrs followed by sub-cultivated for 5 days by serial dilution method; format: functional; outline: as §1
Talaromyces funiculosus [10] = test: Antifungal activity against Penicillium funiculosum ATCC 36839 after 72 hrs by serial dilution method; format: functional; conditions: ATCC 36839, 72 h; outline: as §2
Penicillium ochrochloron [11] = test: Antifungal activity against Penicillium ochrochloron ATCC 9112 treated for 72 hrs followed by sub-cultivated for 5 days by serial dilution method; format: functional; outline: as §1
Aspergillus fumigatus [12] = test: Antifungal activity against Aspergillus fumigatus human isolate treated for 72 hrs followed by sub-cultivated for 5 days by serial dilution method; format: functional; outline: as §1
Fulvia fulva [13] = test: Antifungal activity against Fulvia fulva treated for 72 hrs followed by sub-cultivated for 5 days by serial dilution method; format: functional; outline: as §1
Aspergillus niger [14] = test: Antifungal activity against Aspergillus niger ATCC 6275 after 72 hrs by serial dilution method; format: functional; conditions: ATCC 6275, 72 h; outline: as §2
Trichoderma viride [15] = test: Antifungal activity against Trichoderma viride IAM 5061 after 72 hrs by serial dilution method; format: functional; conditions: IAM 5061, 72 h; outline: as §2
Aspergillus niger [16] = test: Antifungal activity against Aspergillus niger ATCC 6275 treated for 72 hrs followed by sub-cultivated for 5 days by serial dilution method; format: functional; outline: as §1
Bacillus cereus [17] = test: Antibacterial activity against Bacillus cereus clinical isolate after 24 hrs by micro dilution method; format: functional
Outline: (§3)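 Microdilution MIC in 96-well plates. Bacterial suspensions adjusted in sterile saline to 1.0 × 10^5 CFU/ml, giving 1.0 × 10^4 cfu per well in LB broth. Compounds tested at up to 1 mg/ml. Plates incubated 24 h. MIC taken as the lowest concentration with no visible growth under a binocular microscope. OD at 655 nm was also read against a blank and the positive control. Streptomycin and ampicillin were the positive controls.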

Bacillus cereus [18] = test: Antibacterial activity against Bacillus cereus clinical isolate treated for 24 hrs followed by sub-cultivated for 72 hrs by micro dilution method; format: functional
Outline: (§4)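 2 µl from each well was serially subcultured into 100 µl fresh broth per well and incubated a further 72 h. MBC is the lowest concentration with no visible growth, taken as 99.5% killing of the original inoculum. Streptomycin and ampicillin were the positive controls.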

Escherichia coli [19] = test: Antibacterial activity against Escherichia coli ATCC 35210 after 24 hrs by micro dilution method; format: functional; conditions: ATCC 35210, 24 h; outline: as §3
Listeria monocytogenes [20] = test: Antibacterial activity against Listeria monocytogenes NCTC 7973 after 24 hrs by micro dilution method; format: functional; conditions: NCTC 7973, 24 h; outline: as §3
Listeria monocytogenes [21] = test: Antibacterial activity against Listeria monocytogenes NCTC 7973 treated for 24 hrs followed by sub-cultivated for 72 hrs by micro dilution method; format: functional; outline: as §4
Escherichia coli [22] = test: Antibacterial activity against Escherichia coli ATCC 35210 treated for 24 hrs followed by sub-cultivated for 72 hrs by micro dilution method; format: functional; outline: as §4
Staphylococcus aureus [23] = test: Antibacterial activity against Staphylococcus aureus ATCC 6538 after 24 hrs by micro dilution method; format: functional; conditions: ATCC 6538, 24 h; outline: as §3
Salmonella typhimurium [24] = test: Antibacterial activity against Salmonella Typhimurium ATCC 13311 treated for 24 hrs followed by sub-cultivated for 72 hrs by micro dilution method; format: functional, Salmonella enterica subsp. enterica serovar Typhimurium; conditions: Salmonella enterica; outline: as §4
Salmonella typhimurium [25] = test: Antibacterial activity against Salmonella Typhimurium ATCC 13311 after 24 hrs by micro dilution method; format: functional, Salmonella enterica subsp. enterica serovar Typhimurium; conditions: Salmonella enterica, ATCC 13311, 24 h; outline: as §3
Pseudomonas aeruginosa [26] = test: Antibacterial activity against Pseudomonas aeruginosa ATCC 27853 treated for 24 hrs followed by sub-cultivated for 72 hrs by micro dilution method; format: functional; outline: as §4
Micrococcus flavus [27] = test: Antibacterial activity against Micrococcus flavus ATCC 10240 treated for 24 hrs followed by sub-cultivated for 72 hrs by micro dilution method; format: functional; outline: as §4
Staphylococcus aureus [28] = test: Antibacterial activity against Staphylococcus aureus ATCC 6538 treated for 24 hrs followed by sub-cultivated for 72 hrs by micro dilution method; format: functional; outline: as §4
Enterobacter cloacae [29] = test: Antibacterial activity against Enterobacter cloacae human isolate after 24 hrs by micro dilution method; format: functional; outline: as §3
Micrococcus flavus [30] = test: Antibacterial activity against Micrococcus flavus ATCC 10240 after 24 hrs by micro dilution method; format: functional; conditions: ATCC 10240, 24 h; outline: as §3
Enterobacter cloacae [31] = test: Antibacterial activity against Enterobacter cloacae human isolate treated for 24 hrs followed by sub-cultivated for 72 hrs by micro dilution method; format: functional; outline: as §4
Pseudomonas aeruginosa [32] = test: Antibacterial activity against Pseudomonas aeruginosa ATCC 27853 after 24 hrs by micro dilution method; format: functional; conditions: ATCC 27853, 24 h; outline: as §3

| Compound | MFC (Talaromyces funiculosus [1]) | MIC (Fulvia fulva [2]) | MFC (Aspergillus versicolor [3]) | MFC (Trichoderma viride [4]) | MIC (Aspergillus flavus [5]) | MIC (Aspergillus versicolor [6]) | MIC (Penicillium ochrochloron [7]) | MIC (Aspergillus fumigatus [8]) | MFC (Aspergillus flavus [9]) | MIC (Talaromyces funiculosus [10]) | MFC (Penicillium ochrochloron [11]) | MFC (Aspergillus fumigatus [12]) | MFC (Fulvia fulva [13]) | MIC (Aspergillus niger [14]) | MIC (Trichoderma viride [15]) | MFC (Aspergillus niger [16]) | other results |
| --- | --- | --- | --- | --- | --- | --- | --- | --- | --- | --- | --- | --- | --- | --- | --- | --- | --- |
| c1ccc(-c2ccc(C(c3ccccc3)n3ccnc3)cc2)cc1 (stereo not drawn) [BIFONAZOLE] | 800 µM (≈ 248 µg/mL) | 320 µM (≈ 99.3 µg/mL) | 640 µM (≈ 199 µg/mL) | 800 µM (≈ 248 µg/mL) | 480 µM (≈ 149 µg/mL) | 320 µM (≈ 99.3 µg/mL) | 480 µM (≈ 149 µg/mL) | 480 µM (≈ 149 µg/mL) | 640 µM (≈ 199 µg/mL) | 640 µM (≈ 199 µg/mL) | 640 µM (≈ 199 µg/mL) | 640 µM (≈ 199 µg/mL) | 640 µM (≈ 199 µg/mL) | 480 µM (≈ 149 µg/mL) | 640 µM (≈ 199 µg/mL) | 640 µM (≈ 199 µg/mL) | – |
| CC(=O)N1CCN(c2ccc(OCC3COC(Cn4ccnc4)(c4ccc(Cl)cc4Cl)O3)cc2)CC1 (stereo not drawn) [KETOCONAZOLE] | 950 µM (≈ 505 µg/mL) | 380 µM (≈ 202 µg/mL) | 950 µM (≈ 505 µg/mL) | 5700 µM (≈ 3030 µg/mL) | 2850 µM (≈ 1510 µg/mL) | 380 µM (≈ 202 µg/mL) | 3800 µM (≈ 2020 µg/mL) | 380 µM (≈ 202 µg/mL) | 3800 µM (≈ 2020 µg/mL) | 380 µM (≈ 202 µg/mL) | 3800 µM (≈ 2020 µg/mL) | 950 µM (≈ 505 µg/mL) | 950 µM (≈ 505 µg/mL) | 380 µM (≈ 202 µg/mL) | 4750 µM (≈ 2520 µg/mL) | 950 µM (≈ 505 µg/mL) | – |
| CN[C@@H]1[C@H](O[C@H]2[C@H](O[C@H]3[C@H](O)[C@@H](O)[C@H](N=C(N)N)[C@@H](O)[C@@H]3N=C(N)N)O[C@@H](C)[C@]2(O)C=O)O[C@@H](CO)[C@H](O)[C@H]1O [STREPTOMYCIN] | – | – | – | – | – | – | – | – | – | – | – | – | – | – | – | – | MIC (Bacillus cereus [17]): 90 µM (≈ 52.3 µg/mL); MBC (Bacillus cereus [18]): 170 µM (≈ 98.9 µg/mL); MIC (Escherichia coli [19]): 260 µM (≈ 151 µg/mL); MIC (Listeria monocytogenes [20]): 170 µM (≈ 98.9 µg/mL); MBC (Listeria monocytogenes [21]): 340 µM (≈ 198 µg/mL); MBC (Escherichia coli [22]): 520 µM (≈ 302 µg/mL); MIC (Staphylococcus aureus [23]): 40 µM (≈ 23.3 µg/mL); MBC (Salmonella typhimurium [24]): 340 µM (≈ 198 µg/mL); MIC (Salmonella typhimurium [25]): 170 µM (≈ 98.9 µg/mL); MBC (Pseudomonas aeruginosa [26]): 340 µM (≈ 198 µg/mL); MBC (Micrococcus flavus [27]): 340 µM (≈ 198 µg/mL); MBC (Staphylococcus aureus [28]): 90 µM (≈ 52.3 µg/mL); MIC (Enterobacter cloacae [29]): 170 µM (≈ 98.9 µg/mL); MIC (Micrococcus flavus [30]): 170 µM (≈ 98.9 µg/mL); MBC (Enterobacter cloacae [31]): 340 µM (≈ 198 µg/mL); MIC (Pseudomonas aeruginosa [32]): 170 µM (≈ 98.9 µg/mL) |
